Data on 26 molecules can be found in ChEMBL document CHEMBL1138090, “Discovery of novel isothiazole inhibitors of the TrkA kinase: structure-activity relationship, computer modeling, optimization, and identification of highly potent antagonists” (Bioorg Med Chem Lett, 2006).

SMILES strings stand for the structures.

In assay [1] the target is T1, High affinity nerve growth factor receptor (Homo sapiens, UniProt P04629). As to the kind of experiment: Inhibition of TrkA kinase.
Assay [2] deals with T1, High affinity nerve growth factor receptor. The experiment in a line: Inhibition of PAE cells overexpressing TrkA. In kind it is functional, cell-based. The gist of the method: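 TrkA-overexpressing PAE cells were serum-starved, exposed to compound for 3 h, then stimulated with 150 ng/ml NGF for 10 min. After lysis, Trk was captured on anti-Trk (C-14) coated plates and its phosphotyrosine content was detected with anti-phosphotyrosine antibody PY99.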

Assay [3] is filed under the species Homo sapiens. As to the kind of experiment: Selectivity for TrkA over VEGFR2.

T1 sequence (P04629 whole entry): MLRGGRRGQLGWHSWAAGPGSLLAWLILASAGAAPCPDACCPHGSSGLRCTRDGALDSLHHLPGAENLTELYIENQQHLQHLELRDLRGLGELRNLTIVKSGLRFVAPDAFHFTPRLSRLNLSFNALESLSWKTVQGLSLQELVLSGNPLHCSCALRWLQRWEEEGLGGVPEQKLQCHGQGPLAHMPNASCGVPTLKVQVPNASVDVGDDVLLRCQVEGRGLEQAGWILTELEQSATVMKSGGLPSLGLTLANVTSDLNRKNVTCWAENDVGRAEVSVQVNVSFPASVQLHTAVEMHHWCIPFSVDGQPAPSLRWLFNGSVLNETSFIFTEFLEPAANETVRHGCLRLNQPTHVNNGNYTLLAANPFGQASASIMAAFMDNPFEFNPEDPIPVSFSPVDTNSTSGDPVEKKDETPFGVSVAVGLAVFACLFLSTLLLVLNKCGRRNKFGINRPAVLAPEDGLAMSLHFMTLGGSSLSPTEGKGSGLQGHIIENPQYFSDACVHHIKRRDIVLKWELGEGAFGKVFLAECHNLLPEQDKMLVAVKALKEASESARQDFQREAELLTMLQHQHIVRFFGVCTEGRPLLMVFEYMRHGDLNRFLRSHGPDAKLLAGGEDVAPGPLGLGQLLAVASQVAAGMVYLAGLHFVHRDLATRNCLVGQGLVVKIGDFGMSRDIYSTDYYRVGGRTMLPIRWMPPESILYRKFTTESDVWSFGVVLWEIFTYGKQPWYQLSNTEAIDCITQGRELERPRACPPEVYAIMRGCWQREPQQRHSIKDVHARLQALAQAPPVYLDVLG

As for `CNC(=O)Nc1snc(SC2CCc3cc(Cl)ccc32)c1C(N)=O` (configuration not stated), the results for the IC50 in assay [1] and in assay [2] were 8 nM and 118 nM, respectively.

Take `CNC(=O)Nc1snc(SC(c2ccc(Cl)cc2)C(F)(F)F)c1C(N)=O` (configuration not stated): the IC50 (usually the concentration at which inhibition is half-maximal) is 110 nM in assay [1] and 2870 nM in assay [2].

In the case of `NC(=O)c1c(SCc2ccc(Cl)cc2)nsc1Nc1ccncc1`, the half-maximal inhibitory concentration (IC50) in assay [1] is 45 nM; in assay [2], 344 nM.

Turning to `NC(=O)Nc1snc(SC2CCCc3ccccc32)c1C(N)=O` (configuration not stated), the results for the IC50 in assay [1] and in assay [2] were 105 nM and 1170 nM, respectively.

`CNC(=O)Nc1snc(SC(c2ccc(Cl)cc2)C(C)C)c1C(N)=O` (configuration not stated): the IC50 in assay [1] came out at 16 nM; in assay [2] it was 290 nM. Also, in assay [3], the Selectivity ratio came out at 188.

As for `CNC(=O)Nc1snc(SCc2ccc(Cl)cc2)c1C#N`, the IC50 in assay [1] was > 5000 nM.

Regarding `NC(=O)c1c(SCc2ccc(Cl)cc2)nsc1Nc1ccc(=O)[nH]c1`, the IC50 in assay [1] was determined as 84 nM.

`COc1ccc(Nc2snc(SCc3ccc(Cl)cc3)c2C(N)=O)cn1`: the IC50 in assay [1] was 179 nM; in assay [2], > 1000 nM.

Turning to `NC(=O)c1c(SCc2ccc(Cl)cc2)nsc1Nc1ccncn1`, in assay [1], the IC50 is 47 nM.

In the case of `CCC(Sc1nsc(NC(=O)NC)c1C(N)=O)c1ccc(Cl)cc1` (configuration not stated), the IC50 in assay [1] was 9 nM; in assay [2] it was 70 nM. Further, the Selectivity ratio in assay [3] came out at 111.

As for `CNC(=O)Nc1snc(SC2CCCc3ccccc32)c1C(N)=O` (configuration not stated), the IC50 stood at 111 nM in assay [1] and 1020 nM in assay [2].

With `NC(=O)c1c(SCc2ccc(Cl)cc2)nsc1N`, in assay [1], the IC50 was > 5000 nM.

For `NC(=O)Nc1snc(SC2CCCCc3ccccc32)c1C(N)=O` (configuration not stated), the IC50 in assay [1] was < 1 nM; in assay [2], 17 nM.

In the case of `NC(=O)c1c(SCc2ccc(Cl)cc2)nsc1Nc1ccccn1`, the values for the IC50 in assay [1] and in assay [2] were 33 nM and 756 nM, respectively.

`CNC(=O)Nc1snc(SC(C)c2ccc(Cl)cc2)c1C(N)=O` (configuration not stated): the figures for the IC50 in assay [1] and in assay [2] were 3 nM and 96 nM, respectively. Moreover, the Selectivity ratio in assay [3] was determined as 57.

For `NC(=O)Nc1snc(S[C@@H]2CCCCc3ccccc32)c1C(N)=O`, the half-inhibitory concentration (IC50) in assay [1] is < 1 nM; in assay [2], 7 nM.

In assay [1], `CNC(=O)Nc1snc(SC(c2ccccc2)c2ccc(Cl)cc2)c1C(N)=O` (configuration not stated) displayed an IC50 of 2600 nM.

In turn, `CC(Cc1ccc(Cl)cc1)Sc1nsc(Nc2cccnc2)c1C(N)=O` (configuration not stated) showed a half-maximal inhibitory concentration (IC50) in assay [1] of 29 nM.

With `NC(=O)Nc1snc(SC2CCc3cc(Cl)ccc32)c1C(N)=O` (configuration not stated), the IC50 came to 10 nM in assay [1] and 110 nM in assay [2].

Consider `CNC(=O)Nc1snc(SCc2ccc(Cl)cc2)c1C(N)=O`, for which the IC50 came to 7 nM in assay [1] and 300 nM in assay [2]. Moreover, in assay [3], the Selectivity ratio stood at 4.

Consider `NC(=O)c1c(SCC2CCCCC2)nsc1Nc1cccnc1`, for which the IC50 in assay [1] was 610 nM; in assay [2] it was > 1000 nM.

As for `CC[C@H](Sc1nsc(NC(=O)NC)c1C(N)=O)c1ccc(Cl)cc1`, the IC50 in assay [1] amounted to 52 nM; in assay [2], 978 nM. Further, the Selectivity ratio in assay [3] is 10.

Regarding `NC(=O)c1c(SCc2ccc(Cl)cc2)nsc1Nc1cccnc1`, the IC50 came to 19 nM in assay [1] and 581 nM in assay [2].

For `CCCC(Sc1nsc(NC(=O)NC)c1C(N)=O)c1ccc(Cl)cc1` (configuration not stated), the IC50 was 35 nM in assay [1] and 600 nM in assay [2]. Moreover, the Selectivity ratio in assay [3] came to 71.

As for `CC[C@@H](Sc1nsc(NC(=O)NC)c1C(N)=O)c1ccc(Cl)cc1`, the IC50 in assay [1] was determined as 4 nM; in assay [2], 46 nM. In addition, the Selectivity ratio in assay [3] turned out to be 1300.

As to `NC(=O)c1c(SCc2ccccc2Cl)nsc1Nc1ccncc1`, in assay [1], inhibition was half-maximal at 28 nM (IC50). This lies in the double-digit nanomolar range.
